{"data": "Measured values collected from several papers"}
{"Structure (SMILES)": "CS(=O)(=O)c1ccc2c(c1)C(=O)CCc1ccccc1C(=O)N2", "target or system": "L6", "assay": "cell growth or viability", "quantity": "IC50", "value": "> 300000 nM"}
{"Structure (SMILES)": "CCn1cc(-c2ccccn2)c(=O)c2cc(F)c(N3CCC(C)CC3)cc21", "target or system": "Plasmodium falciparum", "assay": "parasite growth", "system": "3D7", "setting": "72 h, blood stage", "quantity": "EC50", "value": "> 10000 nM"}
{"Structure (SMILES)": "CN1CCN(S(=O)(=O)c2ccc(-c3ccc4c(Nc5ccc(Cl)cn5)ccnc4c3)cc2)CC1", "target or system": "Plasmodium falciparum", "assay": "parasite growth", "system": "D6", "setting": "drug-resistant strain, blood stage", "quantity": "EC50", "value": "250 nM"}
{"Structure (SMILES)": "CC(=O)Nc1cccc(-n2c(=O)n(C3CC3)c(=O)c3c(Nc4ccc(I)cc4F)n(C)c(=O)c(C)c32)c1", "target or system": "SW1417", "assay": "cell growth or viability, resazurin", "setting": "1.56 nM, 72 h", "quantity": "viability", "value": "80.5%"}
{"Structure (SMILES)": "O=C1Nc2ccccc2C(=O)CCc2ccccc21", "target or system": "L6", "assay": "cell growth or viability", "quantity": "IC50", "value": "53000 nM"}
{"Structure (SMILES)": "O=C1C(O)=C([C@H]2CC[C@H](c3ccc(Cl)cc3)CC2)C(=O)c2ccccc21", "target or system": "Plasmodium falciparum", "assay": "parasite growth", "system": "3D7", "setting": "blood stage", "quantity": "EC50", "value": "1.6 nM"}
{"Structure (SMILES)": "CN1CCN(S(=O)(=O)c2ccc(-c3ccc4c(Nc5ccc(C(F)(F)F)nc5)ccnc4c3)cc2)CC1", "target or system": "Plasmodium falciparum", "assay": "parasite growth", "system": "D6", "setting": "drug-resistant strain, blood stage", "quantity": "EC50", "value": "160 nM"}
{"Structure (SMILES)": "O=C1Nc2ccccc2C(=O)CCc2ccc(O)cc21", "target or system": "L6", "assay": "cell growth or viability", "quantity": "IC50", "value": "200000 nM"}
{"Structure (SMILES)": "COc1ccc(Nc2ccnc3cc(-c4cn[nH]c4)ccc23)cc1Cl", "target or system": "Plasmodium falciparum", "assay": "parasite growth", "system": "D6", "setting": "drug-resistant strain, blood stage", "quantity": "EC50", "value": "250 nM"}
{"Structure (SMILES)": "CCn1cc(-c2nc(C)no2)c(=O)c2cc(F)c(N3CCC(C)CC3)cc21", "target or system": "Plasmodium falciparum", "assay": "parasite growth", "system": "3D7", "setting": "72 h, blood stage", "quantity": "EC50", "value": "19 nM"}
